The chains are these.
B1: NELF-E aptamer (parent)
chain: CCCAACGACUGCCGAGCGAGAUUACGCUUGAGCGCCCCACUGAGGAUGCCCACGGGCGAUUGGGGCACGG

Variants of B1 are the subject of the series. As to the kind of experiment: HiTS-RAP. The conditions noted are these: with NELF-E (Drosophila). Summed up: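 Aptamer DNA templates bearing a T7 promoter and a ter site were sequenced on an Illumina GAIIx flowcell. T7 RNA polymerase then transcribed them in situ, and GST-Tus halted transcription over 30 minutes at 37°C. After a 30-minute room-temperature equilibration with NELF-E-mOrange at 0.064 to 1000 nM in HEPES binding buffer, clusters were imaged, using only the first binding curve. Intensities normalised to sequencing intensity were averaged per sequence and fitted with weighted Hill fits to give Kd, retaining only fits whose variance stayed under 1,000,000.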
For C13G C38U, the Kd is 6.55 nM.
With C13G U22G the figure was 5.27 nM.
The figure for C13G U22C is 4.85 nM; for G11U C27U it is 4.86 nM.
The figure for G11U C17G is 5.84 nM; for G11U C17U it is 5.76 nM.
With G11U G54A, the Kd amounted to 14.1 nM.
Take C12G C66U: the dissociation constant (Kd) was determined as 6.17 nM.
Take G11U U23G: the equilibrium dissociation constant (Kd) was found to be 6.33 nM.
For C12G G42A, the Kd is 39.8 nM.
Turning to G11U G55U, the Kd turned out to be 7.1 nM.
For G11U G55A, the dissociation constant Kd was 8.79 nM.
With C13G G48A the figure was 11 nM; with C13G G48U, 6.97 nM; with G14U A43G, 116 nM.
With G14U A43U the figure was 84.4 nM; with C13U A39G, 7.82 nM; with C13U A39U, 20.4 nM.
The figure for C12G G14A is 5.91 nM; for C12G G14U it is 6.28 nM.
As for C12G C13U, the dissociation constant (Kd) was 5.88 nM.
In the case of C12G C13G, the dissociation constant Kd came out at 5.01 nM.
In the case of C13U G20U, the equilibrium dissociation constant (Kd) is 7.13 nM.
For the variant G14A G63A, the dissociation constant (Kd) came out at 12 nM.
With G14U A19G the figure was 6.25 nM; with G14U A19U, 7.38 nM.
As to C12G C36U, the Kd was 7.29 nM.
The figure for G11U U61C is 64.3 nM; for G11U U61A it is 41.1 nM; for C12G C33U it is 6 nM.
With C12G A39G the figure was 10.3 nM; with C12G A39U, 25 nM; with C13G C33U, 5.79 nM.
The figure for C13G C33G is 6.05 nM; for G14U A15U it is 6.94 nM.
Consider G14U A15G, for which the Kd is 6.08 nM.
The figure for C13G C40G is 5.72 nM; for C12G G64A it is 8.49 nM; for G14A A52G it is 4.13 nM.
As for C13G C50U, the Kd is 14.7 nM.
For G14A A24G, the Kd turned out to be 5.71 nM.
The figure for G11U G26A is 5.08 nM; for G11U G26U it is 6.79 nM.
The figure for C12G A24G is 5.9 nM.
The figure for G14A C51U is 7.06 nM.
Turning to G14U, the dissociation constant (Kd) is 5.68 nM.
With G14A, the Kd was 4.94 nM.
The figure for G14C is 5.95 nM; for G14U A21U it is 6.73 nM; for G14U A21G it is 6.69 nM.
In the case of C13G G63U, the Kd was 7.98 nM.
With C13G G63A the figure was 20.2 nM; with C12G U29A, 5.65 nM; with C12G U29C, 6.33 nM.
On to C12G U29G, for which the Kd came to 5.61 nM.
On to G11U C25G, for which the Kd was found to be 4.89 nM.
With C12G G26U the figure was 5.65 nM; with C12G G26A, 4.12 nM.
Turning to C13G G26A, the Kd was 4.79 nM.
With C13G G26U the figure was 5.51 nM; with C13A U23G, 5.96 nM.
As for C13U A52G, the dissociation constant (Kd) was 3.79 nM.
The figure for C13U A52U is 10.1 nM.
The figure for C12A U23G is 5.88 nM.
Regarding G14A G54A, the dissociation constant (Kd) worked out at 12.4 nM.
Turning to G11U U29C, the Kd was found to be 6.7 nM.
As for G11U U29A, the Kd was found to be 5.62 nM.
The figure for G11U U29G is 6 nM; for C13G A59G it is 12.2 nM.
C13G A59U: the Kd is 42.1 nM.
The figure for C12G U28G is 8.85 nM; for C12G U28C it is 8.42 nM.
The figure for C12G U28A is 6.47 nM; for G11U C51U it is 6.67 nM; for C12U U29G it is 5.46 nM.
The figure for C13U C57U is 4.06 nM; for C13A U22G it is 5.85 nM; for C13G U23A it is 5.32 nM.
For the variant C13G U23C, the Kd was determined as 5.7 nM.
With C13G U23G the figure was 5.29 nM; with C13U G14U, 5.39 nM.
With C12G U47G, the Kd turned out to be 8.13 nM.
Regarding C13G G18A, the Kd stood at 5.31 nM.
With C13G G18U the figure was 6.2 nM; with C13G U60G, 5.12 nM; with C13G U60C, 8.4 nM.
Turning to G14A A19G, the Kd was determined as 5.88 nM.
Consider G14A A19U, for which the dissociation constant (Kd) worked out at 4.56 nM.
With C12U G16U the figure was 5.76 nM.
G14A U23G: the Kd is 5.88 nM.
With C12G G18A the figure was 7.26 nM.
Regarding C12G G62U, the dissociation constant Kd is 10.8 nM.
With G11U C13A the figure was 6.58 nM; with G11U C13U, 6.19 nM.
With G11U C13G the figure was 5.71 nM.
As to G11U C37U, the equilibrium dissociation constant (Kd) turned out to be 7.71 nM.
With C13G U28A the figure was 4.22 nM; with C13G U28G, 6.99 nM.
Regarding C13G U28C, the dissociation constant (Kd) came out at 8.82 nM.
The figure for C13U A15U is 4.83 nM; for C13U A67U it is 3.81 nM.
Turning to C12G G34A, the dissociation constant Kd amounted to 7.36 nM.
With G14A A67G the figure was 5.51 nM.
With G14A A67U the figure was 6.56 nM; with C12G G63U, 13.7 nM; with C13U U22G, 5.14 nM.
With G11U G64A the figure was 9.29 nM.
Consider C13G A24U, for which the Kd came out at 7.79 nM.
With C13G A24G the figure was 5.57 nM; with C13G G16U, 6.25 nM; with C13G G16A, 6.87 nM.
The figure for C13U U41G is 5.56 nM.
Regarding C13U G64A, the equilibrium dissociation constant (Kd) came to 8.04 nM.
As for C12G G20U, the Kd worked out at 7.97 nM.
With C13G A67G the figure was 5.62 nM; with C13G A67U, 7.5 nM.
Take G14A A39U: the dissociation constant Kd stood at 31 nM.
For the variant G14A A39G, the Kd was found to be 9.46 nM.
With G11U A43G the figure was 45.8 nM; with C13G A43G, 15.3 nM.
With C13G A43U the figure was 27.8 nM.
Take C12U C17G: the dissociation constant (Kd) was 6.2 nM.
With C13G C25U, the dissociation constant (Kd) came to 5.55 nM.
Consider C13G C25G, for which the dissociation constant Kd was 5.76 nM.
Turning to C12G A52G, the dissociation constant (Kd) was 5.15 nM.
For C12G A52U, the Kd was found to be 16.2 nM.
With C13G C35U the figure was 14.4 nM; with C13G U47G, 6.66 nM; with C13G U47A, 11.8 nM.
The figure for G14U A24G is 6.51 nM.
With C13G G64A the figure was 6.69 nM; with C13G G64U, 8.93 nM; with C13G G64C, 5.83 nM.
As to C13G A46G, the dissociation constant (Kd) came out at 47.3 nM.
Regarding C13G A46U, the equilibrium dissociation constant (Kd) was found to be 87.3 nM.
The figure for C12G C53U is 5.74 nM.
Take G14A G20U: the Kd amounted to 5.9 nM.
With G11U U47G the figure was 7.92 nM; with C12G G65U, 8.23 nM; with C13A A24G, 9.1 nM.
The figure for G14A U28C is 7.17 nM; for G14A C57U it is 6.72 nM; for C13U U23G it is 4.9 nM.
With G11U A52G the figure was 3.84 nM.
Consider G11U A52U, for which the Kd is 16.5 nM.
C13U U28C: the Kd was found to be 6.27 nM.
With C13G C49U the figure was 31.9 nM.
C13U G55A: the Kd stood at 5.87 nM.
For the variant C12G U61A, the Kd was found to be 39.1 nM.
The figure for C13G G20U is 6.39 nM; for C13G G20A it is 7.5 nM.
G14A A43G: the Kd came to 9.58 nM.
With C13U C37U the figure was 7.46 nM; with G14A U29G, 5.42 nM.
G14A U29C: the equilibrium dissociation constant (Kd) turned out to be 4.73 nM.
Turning to G14A U29A, the Kd amounted to 4.86 nM.
With G11U C57U the figure was 6.12 nM; with C12U A39G, 6.76 nM.
With C13G G62A, the Kd turned out to be 32.4 nM.
With C13G G62U the figure was 7.22 nM; with C13A G20U, 7.23 nM; with G14A U22C, 5.13 nM.
On to G14A U22G, for which the dissociation constant (Kd) was determined as 5.03 nM.
For C12G C17U, the Kd worked out at 7.01 nM.
Take C12G C17G: the Kd stood at 5.66 nM.
As to G11U C12U, the dissociation constant (Kd) amounted to 4.76 nM.
With G11U C12G the figure was 5.8 nM.

Broadly, the Kd is the constant that tells how readily two partners part at equilibrium.
